These results are taken from ChEMBL document CHEMBL4321878, “Stereoselective Activity of 1-Propargyl-4-styrylpiperidine-like Analogues That Can Discriminate between Monoamine Oxidase Isoforms A and B” (J Med Chem, 2020).

The subject of series [1] is SH-SY5Y. The series can be described thus: Neuroprotective activity against 6-OHDA-induced toxicity in human SH-SY5Y cells assessed as LDH release at 5 uM pretreated for 30 mins followed by 6-OHDA challenge and measured after 24 hrs by cytotox-onetm homogeneous membrane integrity assay (reference value: 135%). Type of series: functional. For orientation: LDH in the medium is a marker of cell lysis.

Series [2] can be described thus: Cytotoxicity against human SH-SY5Y cells assessed as cell viability at 50 uM measured after 24 hrs by MTS assay relative to control. To be noted: read-out: Activity. Type of series: cell-based. In outline: (§1)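 SH-SY5Y human neuroblastoma cells grown in Advanced DMEM with 10% FBS at 37 °C, 5% CO2, and switched to serum-depleted medium before treatment. Compounds (20 mM DMSO stocks) were applied at 5, 10 or 50 μM for 24 h. Viability read by MTS assay.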
(Formazan colour is commonly taken as a measure of viable cells.)

The test system of series [3] is SH-SY5Y. The series can be described thus: Cytotoxicity against human SH-SY5Y cells assessed as reduction in cell viability at 5 to 10 uM measured after 24 hrs by MTS assay. Type of series: cell-based. In outline:
as §1

Series [4] addresses T1, Amine oxidase [flavin-containing] A (Homo sapiens, UniProt P21397).
T1 sequence (P21397 whole entry): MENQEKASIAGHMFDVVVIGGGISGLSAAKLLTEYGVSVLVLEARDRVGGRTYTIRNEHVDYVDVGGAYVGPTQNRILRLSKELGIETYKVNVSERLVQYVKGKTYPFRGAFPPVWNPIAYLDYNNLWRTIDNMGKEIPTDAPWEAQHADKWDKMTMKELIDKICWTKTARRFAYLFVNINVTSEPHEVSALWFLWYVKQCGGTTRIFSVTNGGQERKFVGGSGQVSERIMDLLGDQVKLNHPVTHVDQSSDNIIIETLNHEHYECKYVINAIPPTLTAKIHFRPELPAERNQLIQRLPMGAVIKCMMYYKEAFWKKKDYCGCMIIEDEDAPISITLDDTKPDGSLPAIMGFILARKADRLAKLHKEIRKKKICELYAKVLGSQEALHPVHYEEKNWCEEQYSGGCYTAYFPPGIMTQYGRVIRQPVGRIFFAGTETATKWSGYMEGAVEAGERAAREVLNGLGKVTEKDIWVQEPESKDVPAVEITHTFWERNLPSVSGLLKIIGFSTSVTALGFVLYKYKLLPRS
The note with it: 20 min.

The nature of series [5]: Solubility of the compound in pH 7.4 sodium phosphate buffer at >100 uM. Type of series: physicochemical.
The nature of series [6]: Photoisomerization of the compound in D2O incubated for 7 days under sunlight by NMR analysis.
Series [7] deals with SH-SY5Y. The series can be described thus: Neuroprotective activity against 6-OHDA-induced toxicity in human SH-SY5Y cells assessed as reduction in propidium iodide positive cells at 5 uM pretreated for 30 mins followed by 6-OHDA challenge and measured after 24 hrs by propidium iodide staining-based flow cytometric analysis relative to 6-OHDA. Type of series: functional. In outline:
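SH-SY5Y cells were grown in Advanced DMEM with 10% FBS at 37 °C, 5% CO2 to 80% confluence, then switched to serum-depleted medium. Compound (5 μM, from a 20 mM DMSO stock) was added 30 min before 6-OHDA (100 μM). After 24 h, PI staining was read by flow cytometry. Runs were n ≥ 2, each in duplicate, with one-way ANOVA and Bonferroni.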
Background: A flow cytometer gives signals particle by particle.

A short description of series [8]: Apparent permeability across absorptive direction in Sprague-Dawley rat ileum at 50 uM measured after 20 mins LC-MS/MS analysis. Type of series: ADME, tissue-based.
Series [9] relates to Mus musculus. The series can be described thus: Antidepressant-like activity in Swiss mouse assessed as reduction in immobility time at 30 mg/kg, ip administered as single dose for 30 mins prior to testing measured for last 4 mins of 6 mins test by tail suspension test. Type of series: functional, organism-based.
For series [10], the system named is Mus musculus. The series can be described thus: Antidepressant-like activity in Swiss mouse assessed as reduction in immobility time at 3 to 10 mg/kg, ip administered as single dose for 30 mins prior to testing measured for last 4 mins of 6 mins test by tail suspension test. Type of series: functional, organism-based.

The source made the active and inactive calls. The calls are words filed in the database; no cut-off is given here. Some results are limits rather than exact numbers.

Regarding `C#CCN1CCC(/C=C/c2ccc(F)cc2)CC1.Cl`, the Activity is 76% in the series on SH-SY5Y [1] and “Non-Toxic” with SH-SY5Y [3]. Also, the viability at 24 h, 50 µM in series [2] is greater than 80%.
On to `C#CCN1CCC(/C=C\c2ccc(C(F)(F)F)cc2)CC1`, for which, in [4], the activity at 100 µM stood at 80.1%.
`C#CCN1CCC(CCc2ccc(Cl)cc2)CC1`: the activity at 100 µM in series [4] was determined as 67.7%.
As to `C#CCN1CCC(/C=C/c2ccc(C(C)C)cc2)CC1`, the solubility result in series [5] was “Insoluble”.
`C#CCN1CCC(/C=C\c2ccc(S(C)(=O)=O)cc2)CC1`: the activity at 100 µM in series [4] was determined as 70.6%.
For the compound `C#CCN1CCC(/C=C/c2ccc(C(F)(F)F)cc2)CC1` [listing 1 of 2 here], the Drug metabolism result in series [6] is listed as “Metabolite not detected”.
Regarding `C#CCN1CCC(CCc2ccccc2)CC1`, the solubility result in [5] is “Insoluble”.
For `C#CCN1CCC(CCc2ccc(OC)cc2)CC1`, in [4], the activity at 100 µM is 62.2%.
Same read-out and setting: for `C#CCN1CCC(/C=C/c2ccc(C)cc2)CC1` the value was 57.3%.
`C#CCN1CCC(/C=C/c2ccc(C#N)cc2)CC1`: in [5], the solubility result is given as “Insoluble”.
Consider `C#CCN1CCC(CCc2ccc(C(N)=O)cc2)CC1`, for which the activity at 100 µM in [4] was determined as 75.1%.
Same read-out and setting: the result for `C#CCN1CCCC(/C=C/c2cc(F)c(F)cc2F)C1` (racemic) reads 102%.
Turning to `C#CCN1CCC(CCc2ccc(C(C)C)cc2)CC1.Cl`, the Activity in the series with SH-SY5Y [1] is on record as 82%; in the series with SH-SY5Y [3], “Non-Toxic”. In addition, the viability at 24 h, 50 µM in [2] is greater than 80%. Moreover, in the series on SH-SY5Y [7], the “fold change (FC)” value is 0.68.
With `C#CCN1CCCC(/C=C/c2ccc(F)cc2)C1` (racemic), in series [4], the activity at 100 µM came out at 91%.
On to `C#CCN1CCCC(CCc2cc(F)c(F)cc2F)C1` (racemic), for which the activity at 100 µM in series [4] amounted to 86%.
Same read-out and setting: the result for `C#CCN1CCC(CCc2ccc(C(F)(F)F)cc2)CC1` reads 62.3%; that for `C#CCN1CCC(CCc2ccc(O)cc2)CC1`, 67.7%.
In the case of `C#CCN1CCC(/C=C/c2ccc(C(F)(F)F)cc2)CC1` [listing 2 of 2 here], the activity at 100 µM in [4] was 64.9%.
The same measure, in the same setting: the result for `C#CCN1CCC(CCc2cccc(C(F)(F)F)c2)CC1` reads 71.6%.
For the compound `C#CCN1CCC(CCc2ccc(C#N)cc2)CC1.Cl`, the Activity in the series with SH-SY5Y [1] is 82%; in the series with SH-SY5Y [3], “Non-Toxic”. The viability at 24 h, 50 µM in [2] is greater than 80%.
On to `C#CCN1CCC(/C=C\c2ccc(C(N)=O)cc2)CC1`, for which, in [4], the activity at 100 µM worked out at 89.5%.
Turning to `C#CCN1CCC(CCc2ccc(C(C)C)cc2)CC1`, the solubility entry in [5] is “Insoluble”.
The Papp A→B is the apparent permeability from the apical to the basolateral side of a cell layer. For `COCCc1ccc(OCC(O)CNC(C)C)cc1` (centres undefined) [METOPROLOL], the Papp A→B at 20 min, 50 µM in series [8] turned out to be 14 ×10⁻⁶ cm/s.
For `C#CCN1CCC(/C=C\c2ccc(C)cc2)CC1`, the activity at 100 µM in [4] stood at 62.2%.
On the same count and under the same terms, for `C#CCN1CCC(CCc2cc(F)c(F)cc2F)CC1` the value was 65.6%; for `C#CCN1CCC(CCc2ccc(C)cc2)CC1`, 68.1%.
Consider `C#CCN1CCC(/C=C\c2ccc(Cl)cc2)CC1`, for which, in series [5], the solubility result is listed as “Insoluble”.
On to `C#CCN1CCCC(CCc2ccc(F)cc2)C1` (racemic), for which the activity at 100 µM in [4] was 93.1%.
With `CN(C)CCCN1c2ccccc2CCc2ccccc21`, the Activity entry with Mus musculus [9] was “Active”.
As to `C#CCN1CCC(/C=C/c2ccc(S(C)(=O)=O)cc2)CC1`, the activity at 100 µM in [4] came to 68.7%.
Same read-out and setting: the result for `C#CCN1CCC(/C=C/c2ccc(OC)cc2)CC1` reads 56.1%; that for `C#CCN1CCC(CCc2ccc(F)cc2)CC1`, 76.9%; that for `C#CCN1CCC(/C=C/c2ccc(Br)cc2)CC1`, 54.5%.
For `C#CCN1CCC(/C=C\c2ccccc2)CC1.Cl`, the viability at 24 h, 50 µM in series [2] was greater than 80%. In the series with Mus musculus [10], the Activity entry was “inactive”. The Activity result in the series on SH-SY5Y [3] is reported as “Non-Toxic”.
In the case of `C#CCN1CCC(/C=C/c2ccc(C(N)=O)cc2)CC1`, the activity at 100 µM in [4] worked out at 64.8%.
